From ChEMBL document CHEMBL1629556 (2008)
≈ marks a conversion by molar mass, not a printed value. Calls of active or inactive are those of the source. The rule behind the calls is not given here.

What was measured:
Staphylococcus aureus [1] = assay: Antibacterial activity against Staphylococcus aureus isolate 2712 infected in Wistar rat thigh infection model assessed as bacterial load per gram of thigh at 200 mg/kg, sc administered 2 hrs postinfection and every 6 hrs thereafter for 1 day measured after 24 hrs (reference value: 8.6%); assay type: functional; conditions: route subcutaneous
Staphylococcus aureus [2] = assay: Antibacterial activity against Staphylococcus aureus isolate 2712 by agar dilution method; assay type: functional
Staphylococcus aureus [3] = assay: Effect on growth of against Staphylococcus aureus isolate 4666 assessed as highest compound concentration at which cell growth occurred measured after 48 hrs in presence of 2% NaCl; assay type: functional
In short: (§1)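 Inocula of about 10^8 to 10^6 CFU came from a 4 McFarland suspension. Colonies were counted after 48 h at 35°C. Three runs, median CFU.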

Staphylococcus aureus [4] = assay: Antibacterial activity against Staphylococcus aureus isolate 1552 by agar dilution method; assay type: functional
Staphylococcus aureus [5] = assay: Antibacterial activity against Staphylococcus aureus isolate 1306 by agar dilution method; assay type: functional
Staphylococcus aureus [6] = assay: Antibacterial activity against Staphylococcus aureus isolate 4666 infected in Wistar rat thigh infection model assessed as bacterial load per gram of thigh at 200 mg/kg, sc administered 2 hrs postinfection and every 6 hrs thereafter for 1 day measured after 24 hrs (reference value: 8.6%); assay type: functional; conditions: route subcutaneous
Staphylococcus aureus [7] = assay: Antibacterial activity against Staphylococcus aureus isolate 6083 assessed as reduction in bacterial count at 20 ug/ml after 24 hrs by time-kill assay; assay type: functional, organism-based
In short: (§2)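 Overnight Mueller-Hinton broth cultures were diluted in cation-adjusted MH broth. About 10^6 to 10^7 CFU went into MH broth with 20 μg/ml dicloxacillin at 35°C. Viable counts were made by spreading 0.1 ml at 0, 1, 3, 6, 9, 14, 24, 30, 42 and 48 h. Three runs, with the median CFU plotted semilogarithmically.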

Staphylococcus aureus [8] = assay: Antibacterial activity against Staphylococcus aureus isolate 4666 by agar dilution method; assay type: functional
Staphylococcus aureus [9] = assay: Antibacterial activity against Staphylococcus aureus isolate 1326 infected in Wistar rat thigh infection model assessed as bacterial load per gram of thigh at 200 mg/kg, sc administered 2 hrs postinfection and every 6 hrs thereafter for 1 day measured after 24 hrs (reference value: 8.6%); assay type: functional; conditions: route subcutaneous
Staphylococcus aureus [10] = assay: Effect on growth of Staphylococcus aureus isolate 1552 assessed as highest compound concentration at which cell growth occurred measured after 48 hrs; assay type: functional
In short: (§3)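 Overnight cultures were set to 4 McFarland in cation-adjusted MH broth and spread at about 10^8, 10^7 and 10^6 CFU, or 10^4 if growth was confluent. Colonies were counted after 48 h at 35°C. Three runs, median CFU.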

Staphylococcus aureus [11] = assay: Antibacterial activity against Staphylococcus aureus isolate 1552 assessed as reduction in bacterial count at 20 ug/ml after 24 hrs by time-kill assay; assay type: functional, organism-based; in short: as §2
Staphylococcus aureus [12] = assay: Antibacterial activity against Staphylococcus aureus isolate 1326 assessed as reduction in bacterial count at 20 ug/ml after 24 hrs by time-kill assay; assay type: functional, organism-based; in short: as §2
Staphylococcus aureus [13] = assay: Antibacterial activity against Staphylococcus aureus isolate 2712 assessed as reduction in bacterial count at 20 ug/ml after 24 hrs by time-kill assay; assay type: functional, organism-based; in short: as §2
Staphylococcus aureus [14] = assay: Effect on growth of Staphylococcus aureus isolate 4666 assessed as highest compound concentration at which cell growth occurred measured after 48 hrs; assay type: functional; in short: as §3
Staphylococcus aureus [15] = assay: Antibacterial activity against Staphylococcus aureus isolate 1552 infected in Wistar rat thigh infection model assessed as bacterial load per gram of thigh at 200 mg/kg, sc administered 2 hrs postinfection and every 6 hrs thereafter for 1 day measured after 24 hrs (reference value: 8.6%); assay type: functional; conditions: route subcutaneous
Staphylococcus aureus [16] = assay: Antibacterial activity against Staphylococcus aureus isolate 6083 infected in Wistar rat thigh infection model assessed as bacterial load per gram of thigh at 200 mg/kg, sc administered 2 hrs postinfection and every 6 hrs thereafter for 1 day measured after 24 hrs (reference value: 8.6%); assay type: functional; conditions: route subcutaneous
Staphylococcus aureus [17] = assay: Effect on growth of Staphylococcus aureus isolate 1326 assessed as highest compound concentration at which cell growth occurred measured after 48 hrs in presence of 2% NaCl; assay type: functional; in short: as §1
Staphylococcus aureus [18] = assay: Effect on growth of Staphylococcus aureus isolate 1326 assessed as highest compound concentration at which cell growth occurred measured after 48 hrs; assay type: functional; in short: as §3
Staphylococcus aureus [19] = assay: Effect on growth of Staphylococcus aureus isolate 1306 assessed as highest compound concentration at which cell growth occurred measured after 48 hrs; assay type: functional; in short: as §3
Staphylococcus aureus [20] = assay: Antibacterial activity against mecA-negative Staphylococcus aureus isolate 29213 by agar dilution method; assay type: functional
Staphylococcus aureus [21] = assay: Antibacterial activity against Staphylococcus aureus isolate 1326 by agar dilution method; assay type: functional
In short: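 mecA-positive clinical isolate collected October–November 2006, species confirmed on Vitek 2. MIC determined by agar dilution following CLSI guidelines, with 2-μg/ml concentration steps from 2 to 16 μg/ml.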

Staphylococcus aureus [22] = assay: Antibacterial activity against Staphylococcus aureus isolate 1306 assessed as reduction in bacterial count at 20 ug/ml after 24 hrs by time-kill assay; assay type: functional, organism-based; in short: as §2
Staphylococcus aureus [23] = assay: Antibacterial activity against Staphylococcus aureus isolate 29213 infected in Wistar rat thigh infection model assessed as bacterial load per gram of thigh at 200 mg/kg, sc administered 2 hrs postinfection and every 6 hrs thereafter for 1 day measured after 24 hrs (reference value: 8.6%); assay type: functional; conditions: route subcutaneous
Staphylococcus aureus [24] = assay: Antibacterial activity against Staphylococcus aureus isolate 4666 assessed as reduction in bacterial count at 20 ug/ml after 24 hrs by time-kill assay; assay type: functional, organism-based; in short: as §2
Staphylococcus aureus [25] = assay: Effect on growth of mecA-negative Staphylococcus aureus isolate 29213 by assessed as highest compound concentration at which cell growth occurred measured after 48 hrs; assay type: functional; in short: as §3
Staphylococcus aureus [26] = assay: Antibacterial activity against mecA-negative Staphylococcus aureus isolate 29213 assessed as reduction in bacterial count at 20 ug/ml after 24 hrs by time-kill assay; assay type: functional, organism-based; in short: as §2
Staphylococcus aureus [27] = assay: Antibacterial activity against Staphylococcus aureus isolate 1306 infected in Wistar rat thigh infection model assessed as bacterial load per gram of thigh at 200 mg/kg, sc administered 2 hrs postinfection and every 6 hrs thereafter for 1 day measured after 24 hrs (reference value: 8.6%); assay type: functional; conditions: route subcutaneous
Staphylococcus aureus [28] = assay: Antibacterial activity against Staphylococcus aureus isolate 6083 by agar dilution method; assay type: functional

Cc1onc(-c2ccccc2)c1C(=O)N[C@@H]1C(=O)N2[C@@H]1SC(C)(C)[C@@H]2C(=O)O [OXACILLIN]
Activity (Staphylococcus aureus [1]): 8.8%
MIC (Staphylococcus aureus [2]): 256 µg/mL (≈ 638 µM)
Activity (Staphylococcus aureus [3]): 2 µg/mL
MIC (Staphylococcus aureus [4]): 1 µg/mL (≈ 2.49 µM)
MIC (Staphylococcus aureus [5]): 0.5 µg/mL (≈ 1.25 µM)
Activity (Staphylococcus aureus [6]): 10.4%
inhibition (Staphylococcus aureus [7]): Active
MIC (Staphylococcus aureus [8]): 1 µg/mL (≈ 2.49 µM)
Activity (Staphylococcus aureus [9]): 4.3%
Activity (Staphylococcus aureus [10]): 64 µg/mL
inhibition (Staphylococcus aureus [11]): Active
inhibition (Staphylococcus aureus [12]): Active
inhibition (Staphylococcus aureus [13]): inactive
Activity (Staphylococcus aureus [14]): 1 µg/mL
Activity (Staphylococcus aureus [15]): 9.1%
Activity (Staphylococcus aureus [16]): 6.2%
Activity (Staphylococcus aureus [17]): 1 µg/mL
Activity (Staphylococcus aureus [18]): 0.5 µg/mL
Activity (Staphylococcus aureus [19]): 32 µg/mL
MIC (Staphylococcus aureus [20]): 0.125 µg/mL (≈ 0.311 µM)
MIC (Staphylococcus aureus [21]): 0.25 µg/mL (≈ 0.623 µM)
inhibition (Staphylococcus aureus [22]): Active
Activity (Staphylococcus aureus [23]): 12.4%
inhibition (Staphylococcus aureus [24]): Active
Activity (Staphylococcus aureus [25]): 0.5 µg/mL
inhibition (Staphylococcus aureus [26]): Active
Activity (Staphylococcus aureus [27]): 9.7%
MIC (Staphylococcus aureus [28]): 6 µg/mL (≈ 14.9 µM)
